Measurements collected from several papers.
Lines come from different studies, so protocols differ.
HLA class I histocompatibility antigen, B alpha chain: HLA class I histocompatibility antigen, B alpha chain (Homo sapiens, UniProt P01889)
HTR2C: 5-hydroxytryptamine receptor 2C (HTR2C, Homo sapiens, UniProt P28335)
HTR2B: 5-hydroxytryptamine receptor 2B (HTR2B, Homo sapiens, UniProt P41595)

O=C1Nc2ccc3ncsc3c2/C1=C/c1cnc[nH]1
IC50 (Serine/threonine-protein kinase Nek6 (NEK6, Homo sapiens, UniProt Q9HC98); enzyme activity; inhibitor): 27.5 µM

CC(C)C[C@H](NC(=O)[C@H](CC(C)C)NC(=O)[C@@H]1CCCN1C(=O)[C@H](C)NC(=O)[C@@H](NC(=O)[C@H](C)N)C(C)C)C(=O)N[C@@H](Cc1c[nH]cn1)C(=O)N[C@@H](CO)C(=O)N[C@H](C(=O)O)[C@@H](C)OP(=O)(O)O
Kd (Serine/threonine-protein kinase PLK1, polo-box (PLK1, Homo sapiens, UniProt P53350); binding; MST; pH 8): 0.0463 µM

CC[C@H](C)[C@H](NC(=O)[C@@H]1CCCN1C(=O)[C@H](Cc1c[nH]cn1)NC(=O)[C@H](CCCCN)NC(=O)[C@H](Cc1ccc(O)cc1)NC(=O)[C@@H](NC(=O)[C@@H](N)Cc1ccc(O)cc1)[C@@H](C)O)C(=O)N[C@@H](Cc1ccc(O)cc1)C(=O)N[C@@H](CC(C)C)C(=O)O
IC50 (HLA class I histocompatibility antigen, B alpha chain; cell-free assay): 17.7 µM

COc1cc(C(F)(F)F)c(OC)cc1C1CCCNC1 (stereo not shown)
EC50 (HTR2C; G protein activation; agonist; BRET): 0.036 µM

CC[C@H](C)[C@H](NC(=O)[C@@H](N)CCSC)C(=O)N[C@@H](Cc1ccccc1)C(=O)N[C@@H](CC(=O)O)C(=O)N[C@@H](CCCCN)C(=O)N1CCC[C@H]1C(=O)N[C@H](C(=O)N[C@@H](Cc1ccc(O)cc1)C(=O)N[C@@H](Cc1ccccc1)C(=O)O)C(C)C
IC50 (HLA class I histocompatibility antigen, B alpha chain; cell-free assay): 36 µM

COc1cc2c(cc1OC)-c1c(OC)c(OC)cc3c1[C@H](C2)N(C)CC3 (racemic)
Ki (HTR2B; ligand displacement; radioligand): 0.613 µM

CC[C@H](C)[C@H](NC(=O)[C@H](Cc1ccccc1)NC(=O)[C@@H]1CCCN1C(=O)CNC(=O)[C@H](Cc1ccc(O)cc1)NC(=O)[C@H](CCSC)NC(=O)[C@@H](N)CCCNC(=N)N)C(=O)N[C@@H](Cc1c[nH]cn1)C(=O)N[C@@H](Cc1ccccc1)C(=O)O
IC50 (HLA class I histocompatibility antigen, B alpha chain; cell-free assay): 31.4 µM

CCCC(NCCc1cc(OC)c(C#N)cc1OC)c1ccccc1O (stereo not shown)
EC50 (HTR2C; calcium signal; agonist): 7.9 µM

Nc1ncnc2c1ncn2[C@@H]1O[C@H](C[C@@H](N)CC[C@H](N)C(=O)O)[C@@H](O)[C@H]1O
IC50 (mRNA cap guanine-N(7) methyltransferase (RNMT, Homo sapiens, UniProt O43148); enzyme activity; inhibitor): 9.02 µM

COc1cc2c(cc1OC)CN(CCc1ccc(NC(=O)c3cccc4c(=O)c5cccc(OC)c5[nH]c34)cc1)CC2
Ki (HTR2B; cell-free assay): 0.222 µM
